Compound activity (PubChem)
MT1-MMP act inh: MT1-MMP (human) activation inhibition; P50281; HT1080 RFP-PRO-GFP cells, GFP/RFP ratio fluorescence, overnight; percent of plate control window, DMSO zero; GFP/RFP ratio change, % at 20 µM; 0.061% of 360,000 active; AID 651647;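 active = GFP/RFP ratio change of at least 30% with cell ATP level not reduced by more than half and red fluorescence within 50% of control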
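Test system: HT1080 RFP-PRO-GFP cells; Benchmarks: DMSO and RFP-L50D-GFP cell wells; Timing: cells overnight before dosing, compound overnight, 37 °C, 5% CO2; Compound: one 20 µM compound dose with 1% DMSO; Read-out: GFP/RFP fluorescence ratio.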
p-CIP stab down: compounds decreasing mouse p/CIP protein stability | Q05BA5 | F442A p/CIP-EGFP cells, EGFP fluorescence, 16 h | decrease of EGFP signal, % at 10 µM | 0.01% of 290,000 active | AID 1984;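 active = EGFP signal decrease of at least 30% at 10 µM or well 3 SD below plate mean, unless failing retest; inactive = the rest, including hits failing retest or dose response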
SKN-1 block: C. elegans SKN-1 inhibition. C. elegans VP596 Pgst-4::GFP/RFP ratio, acrylamide-induced, 24 h. inhibition, % at 21.8 µM. 0.49% of 360,000 active;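 active = interference check ratio from 0.5 to 1.5 plus GFP to RFP signal ratio inhibition reaching or exceeding a fixed threshold, cut at about 30% in these data, passing the limit was not always enough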
bovine MsrA act: activates bovine MsrA enzyme | purified bovine MsrA, absorbance read-out | activation, % at 10.6 µM | 0.3% of 360,000 active | AID 602163; in the data active = activation above about 7.5%;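 also: 0% = vehicle and 100% = reference activator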
MsrA inh: bovine MsrA inhibition | purified bovine MsrA, absorbance read-out | inhibition, % at 15.5 µM | 0.75% of 360,000 active; in the data active = inhibition above about 4.5%;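 also: 0% = vehicle wells with enzyme and 100% = reference inhibitor wells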
Numbers without * were called inactive; . = no result given. An excerpt weighted towards active compounds, which were near 1.6% of everything screened.

SMILES	MT1-MMP act inh	p-CIP stab down	SKN-1 block	bovine MsrA act	MsrA inh
O=S(=O)(Cc1ccc(Cl)cc1)Oc1ccc(Cl)cc1	2	.	46*	-3	0
Cc1c(-n2c(CN3C(=O)c4ccccc4C3=O)nc3ccccc3c2=O)c(=O)n(-c2ccccc2)n1C	2	.	40*	-4	-2
CCCCN1CC(COCc2ccccc2)Oc2cccc(NCc3cc(OC)c(OC)c(OC)c3)c2S1(=O)=O (stereo not drawn)	.	.	.	.	0
CCCCNC(=S)N/N=C/c1ccc(C#N)cc1	1	4	9	-2	4.7*
O=c1c2ccccc2nnn1Cc1ccc(Br)cc1	-3	-4	36*	-5	0
CCC(OC(=O)C1=Cc2ccccc2OC1)C(=O)NC1CCCC1 (stereo not drawn)	-8	-5	11	-4	0
COC(=O)C1=C(C)N(C)C(=NCc2ccc3c(c2)OCO3)NC1c1ccc(Cl)cc1 (stereo not drawn)	.	.	.	.	-1
COc1ccc(-c2ccc(/C=C(\NC(=O)c3ccccc3)C(=O)N3CCOCC3)o2)cc1	-7	10	5	-6	4.6*
CC(C)CC(NC(=O)OCc1ccccc1)C(=O)NCC(=O)NCC(=O)OCc1ccccc1 (stereo not drawn)	.	.	.	.	0
CCc1ccc2[nH]c(=O)c(C(c3nnnn3CCOC)N3CCN(c4ccc(F)cc4)CC3)cc2c1 (stereo not drawn)	-2	11	-9	-5	1
c1ccc(C[n+]2csc3ccccc32)cc1	2	-18	1	0	-1
O=C(Cc1c[nH]c2ccccc12)Nc1ccc(Nc2cccnc2)c(-c2cc(F)cc(F)c2)c1	.	.	.	.	0
C=CCCC[C@H]1OC(=O)[C@H](C)NC(=O)[C@H](C(C)C)NC(=O)[C@@H]2CCCN2C(=O)[C@H](Cc2ccccc2)OC(=O)[C@@H](C(C)C)N(C)C(=O)[C@H](C(C)C)NC(=O)C1(C)C	.	.	.	.	0
CCCC(NCC(O)COc1ccc(-c2ccccc2)cc1)c1ccccc1 (stereo not drawn)	-5	16	58*	-1	1
CCN(CC)c1ccc(/C=C2\C(=O)c3ccc(C(=O)O)cc3C2=O)cc1	-27	-3	36*	-3	4
CCOCCn1c(COc2ccccc2)nc2ccccc21	9	-16	40*	-2	1
Cc1ccsc1/C=N/NC(=O)c1c[nH]c2ccccc12	-7	-2	6	-4	5.1*
O=C(/C=C/c1cccs1)c1cc(Cl)ccc1O	-9	-4	11	-3	1
Cc1cccc(NC(=O)c2sc3nc(N)c(C#N)cc3c2N)c1	-2	-5	-1	-8	4.6*
CCOC(=O)N(C)[C@H]1C[C@H]2c3cc(-c4ccccc4C)ccc3CCN2C[C@H]1[C@H](C)O	.	.	.	.	0
O=C(NCCC1=CCCCC1)NC1CCCCC1	-3	6	55*	-1	0
COC(=O)c1cc2c(c3c4cc(F)ccc4n(S(=O)(=O)c4ccccc4)c13)C(=O)N(C)C2	.	.	.	.	1
CC(C(=O)NCCN1C(=O)S/C(=C\c2cccnc2)C1=O)N1C(=O)c2ccccc2C1=O (stereo not drawn)	1	3	-1	-11	4.6*
CCCOc1cccc(C(=O)Nc2ccc(CN3CCOCC3)cc2)c1	4	1	-3	-2	0
Cc1ccc(S(=O)(=O)NCC2CCN(C(=O)C(=O)c3cccs3)CC2)cc1	.	.	.	.	1
SMILES	MT1-MMP act inh	p-CIP stab down	SKN-1 block	bovine MsrA act	MsrA inh
COc1ccccc1NC(=O)Nc1ccc2c(c1)OCCO2	4	6	10	-5	1
O=C(O)c1ccccc1N=Nc1ccc(O)cc1	-12	.	7	-3	4
CCC1CCCCN1CCN1C(=O)C2C(C(=O)Nc3ccc(OC)cc3)C3C=CC2(O3)C1C(=O)NC1CCCCC1 (stereo not drawn)	0	9	37*	-11	1
CCCOc1ccc2cc(-c3ccccn3)c(=O)oc2c1	-1	-7	45*	-4	4
C#CCN1C(=O)[C@]2(OCCC=C[C@H]2C)c2cc(OC)ccc21	.	.	.	.	3
CN(C)c1ccc(/C=C(\C#N)C(=O)Nc2nc3c(s2)CCN(Cc2ccccc2)C3)cc1	-226	-552	45*	-5	1
O=C(Nc1ccc2snnc2c1)N1CCSCC1	4	-9	39*	3	1
CCN(CC)C(=O)c1sc(NC(=O)Cc2ccc(OC)cc2)c(C#N)c1C	-1	-13	45*	-1	0
